Ten compounds from ChEMBL document CHEMBL1138882, “The design, synthesis, and evaluation of organ-specific iron chelators” (J Med Chem, 2006) can be followed below.

The test system of data set [1] is Rattus norvegicus. Nature of the data set: Iron clearing efficiency in Sprague-Dawley rat at 300 umol/kg, po. In kind it is functional. In a few lines:
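Bile-duct-cannulated, non-iron-overloaded male Sprague-Dawley rats (400–450 g) given single oral dose, 150 or 300 μmol/kg, as water solution, in 40% Cremophor RH-40/water, or monosodium salt. Bile every 3 h up to 48 h, urine every 24 h; iron by flame AAS. Efficiency = (treated minus control iron excretion)/theoretical output (2:1 complex), percent; mean ± SEM.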

Data set [2] can be described thus: (§1) Drug level in Sprague-Dawley rat plasma at 300 umol/kg, sc after 0.5 hrs. It is filed as ADME, organism-based. The settings on record: Sprague-Dawley, plasma, 300 umol/kg. In a few lines:
(§2)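 Plasma: male Sprague-Dawley rats (250–350 g) dosed sc once at 300 μmol/kg as monosodium salt; blood by cardiac puncture into sodium citrate, centrifuged; methanol deproteinization, filtered, HPLC-UV 310 nm, detection limit 0.5 μM; μM, mean of n = 3 per time point.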

Data set [3] is described as follows: Drug level in Sprague-Dawley rat plasma at 300 umol/kg, sc after 2 hrs. In kind it is ADME, organism-based. In a few lines:
as §2

For data set [4], the system named is Rattus norvegicus. Nature of the data set: Drug level in Sprague-Dawley rat kidney at 300 umol/kg, sc after 0.5 hrs. In kind it is ADME, organism-based. To be noted: in vivo. In a few lines: (§3)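 Kidney level after single sc 300 μmol/kg monosodium salt in male Sprague-Dawley rats (250–350 g), n = 3 per time point. Water homogenate (1:2 w/v), methanol protein precipitation, 0.2 μm filtration, RP amide C16 HPLC with UV at 310 nm; linear range 1–1000 μM; reported as nmol/g wet weight, mean.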

For data set [5], the system named is Rattus norvegicus. In words: Toxicity in Sprague-Dawley rat at 384 umol/kg, po. It is filed as organism-based. To be noted: in vivo. In a few lines:
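Male Sprague-Dawley rats (250–300 g), fasted overnight, gavaged once daily at 384 μmol/kg/d for up to 10 d; fed ~3 h post-dose for 5 h, then fasted. Age-matched controls; monitored at least three times daily, moribund animals euthanized; survivors sacrificed one day after last dose for histopathology.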

For the next data set, the system named is Monkey. In words: Iron clearing efficiency in monkey at 150 umol/kg. In kind it is functional, Sapajus apella. In a few lines: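 Cebus apella monkeys (3.5–4 kg) iron-overloaded with iv iron dextran (~500 mg Fe/kg), ≥60 d before use; single po 150 μmol/kg (monosodium salt or 40% Cremophor RH-40/water). Feces and urine collected every 24 h, 4 d before to 5 d after dosing; iron by flame AAS. ICE = 2-day post-drug output minus 4-day pre-drug mean, over theoretical (2:1 complex), percent; mean ± SEM.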

Data set [6] is described as follows: Partition coefficient, log P of the compound. It is filed as physicochemical. To be noted: octanol/water. In a few lines: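 Shake-flask direct partition between octanol and TRIS buffer, pH 7.4; expressed as log of the fraction in the octanol layer (log P_app).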
Data set [7] relates to Rattus norvegicus. Nature of the data set: Drug level in Sprague-Dawley rat heart at 300 umol/kg, sc after 0.5 hrs. In kind it is ADME, organism-based. The settings on record: in vivo. In a few lines: (§4)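 Heart drug level: male Sprague-Dawley rats (250–350 g), single sc injection of monosodium salt, 300 μmol/kg; CO2 euthanasia at set times (n = 3 per time point). Tissue homogenized in water 1:2 (w/v), proteins precipitated with 3 vol CH3OH at −20 °C 20 min, filtered; reversed-phase HPLC, UV 310 nm, calibration-curve quantitation; nmol/g wet weight, mean.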

The subject of data set [8] is Rattus norvegicus. Nature of the data set: Drug level in Sprague-Dawley rat pancreas at 300 umol/kg, sc after 1 hr. It is filed as ADME, organism-based. To be noted: in vivo. In a few lines: (§5)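 Pancreas concentration: single sc 300 μmol/kg (monosodium salt) to male Sprague-Dawley rats (250–350 g), three rats per time point, CO2 euthanasia. Tissue homogenate in water (1:2 w/v), CH3OH protein precipitation, filtration, RP HPLC with 310 nm UV detection; nmol/g wet weight, mean.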

The subject of data set [9] is Rattus norvegicus. Nature of the data set: Drug level in Sprague-Dawley rat liver at 300 umol/kg, sc after 0.5 hrs. In kind it is ADME, organism-based. The settings on record: in vivo. In a few lines:
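Liver sampled from male Sprague-Dawley rats (250–350 g) given one sc dose, 300 μmol/kg, as monosodium salt; n = 3 per time point. Homogenized in water, methanol-precipitated, filtered, analysed by HPLC-UV at 310 nm against calibration curves; nmol compound per g wet weight, mean; O-demethylated metabolite also measured.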

Data set [10] relates to Rattus norvegicus. In words: Drug level in Sprague-Dawley rat heart at 300 umol/kg, sc after 4 hrs. It is filed as ADME, organism-based. The settings on record: in vivo. In a few lines:
as §4

The subject of data set [11] is Rattus norvegicus. Nature of the data set: Drug level in Sprague-Dawley rat pancreas at 300 umol/kg, sc after 4 hrs. To be noted: in vivo. It is filed as ADME, organism-based. In a few lines:
as §5

Data set [12] deals with Rattus norvegicus. The description is as §1. It is filed as ADME, organism-based. The settings on record: in vivo, 0.5 h. In a few lines:
as §2

Data set [13] deals with Rattus norvegicus. In words: Drug level in Sprague-Dawley rat heart at 300 umol/kg, sc after 8 hrs. In kind it is ADME, organism-based. The settings on record: in vivo. In a few lines:
as §4

In data set [14] the test system is Rattus norvegicus. In words: Drug level in Sprague-Dawley rat kidney at 300 umol/kg, sc after 1 hr. It is filed as ADME, organism-based. To be noted: in vivo. In a few lines:
as §3

For the compound `O=C(O)[C@H]1CSC(c2ccc(O)cc2O)=N1`, the results for the Activity in the data set with Rattus norvegicus [1], with Rattus norvegicus [5] and in the data set on Monkey were 2.9%, “Non-toxic” and 4.2%, respectively. For the same compound, the concentration at 0.5 h in data set [2] stood at 209 µM. The same compound came in with a concentration at 2 h in data set [3] of 5 µM. The compound also had a Drug uptake in the data set with Rattus norvegicus [4] of 667 nmol/g.
With `O=C(O)[C@H]1CSC(c2cc(O)ccc2O)=N1`, the logP in [6] was -1.52. In addition, the Drug uptake in the data set on Rattus norvegicus [7] is on record as 42 nmol/g; in the data set on Rattus norvegicus [4], 629 nmol/g. For the same compound, the Activity entry in the data set on Rattus norvegicus [5] is given as “Non-toxic”; in the data set with Monkey it was 1.8%.
With `COc1ccc(O)c(C2=N[C@@](C)(C(=O)O)CS2)c1`, the results for the Activity in the data set on Rattus norvegicus [1], in the data set on Rattus norvegicus [5] and in the data set on Monkey were 6.3%, “Toxic” and 18.9%, respectively. The compound further gave a concentration at 0.5 h in data set [2] of 803 µM. Besides, in [6], the lipophilicity (logP) was -0.61. For the same compound, the results for the Drug uptake in the data set on Rattus norvegicus [7], in the data set with Rattus norvegicus [8] and with Rattus norvegicus [9] were 208 nmol/g, 153 nmol/g and 382 nmol/g, respectively.
Consider `COc1ccc(O)c(C2=N[C@@H](C(=O)O)CS2)c1`, for which the Activity is listed as 8.9% in the data set on Rattus norvegicus [1], “Non-toxic” in the data set on Rattus norvegicus [5] and 12% in the data set with Monkey. This compound had a logP in [6] of -0.81. Besides, the Drug uptake in the data set on Rattus norvegicus [10] came to 61 nmol/g; with Rattus norvegicus [7], 380 nmol/g; in the data set on Rattus norvegicus [9] it was 564 nmol/g; in the data set with Rattus norvegicus [11], 45 nmol/g.
As for `COc1ccc(C2=N[C@@H](C(=O)O)CS2)c(O)c1OC`, the Activity with Rattus norvegicus [1] is recorded as 11.9%; in the data set with Rattus norvegicus [5] it was “Non-toxic”; in the data set with Monkey, 12.4%. Further, the logP in [6] is -1.28. The Drug uptake with Rattus norvegicus [7] was found to be 185 nmol/g.
Take `COc1ccc(C2=N[C@@](C)(C(=O)O)CS2)c(O)c1OC`: the Activity is given as 16.6% in the data set with Rattus norvegicus [1] and “Toxic” with Rattus norvegicus [5]. The compound further showed a Cp in the data set on Rattus norvegicus [12] of 907 µM. In [6], this compound returned a logP of -0.95. The Drug uptake in the data set with Rattus norvegicus [13] stood at 3 nmol/g; in the data set with Rattus norvegicus [7], 259 nmol/g; in the data set with Rattus norvegicus [4], 1375 nmol/g; in the data set on Rattus norvegicus [9] it was 924 nmol/g.
Consider `COc1ccc(C2=N[C@@H](C(=O)O)CS2)c(O)c1`, for which the Activity was 11.6% in the data set on Rattus norvegicus [1], “Non-toxic” in the data set on Rattus norvegicus [5] and 16.2% with Monkey.
As to `COc1ccc(C2=N[C@@](C)(C(=O)O)CS2)c(O)c1`, the Activity is 6.6% in the data set with Rattus norvegicus [1], “Toxic” in the data set with Rattus norvegicus [5] and 24.4% in the data set on Monkey. This compound also gave a Drug uptake with Rattus norvegicus [4] of 282 nmol/g.
On to `C[C@]1(C(=O)O)CSC(c2cc(O)ccc2O)=N1`, for which the figures for the Activity with Rattus norvegicus [1], in the data set on Rattus norvegicus [5] and in the data set with Monkey were 1%, “Non-toxic” and 12.6%, respectively. Further, in data set [6], the logP is -1.14. The same compound had a Drug uptake in the data set with Rattus norvegicus [4] of 1216 nmol/g.
As for `C[C@]1(C(=O)O)CSC(c2ccc(O)cc2O)=N1` [DEFERITRIN], the Activity is given as 1.1% in the data set with Rattus norvegicus [1], “Non-toxic” in the data set with Rattus norvegicus [5] and 16.8% in the data set with Monkey. The compound further gave a concentration at 0.5 h in [2] of 92 µM. Besides, the concentration at 2 h in data set [3] amounted to 13 µM. Moreover, the Drug uptake in the data set with Rattus norvegicus [14] is recorded as 179 nmol/g; in the data set on Rattus norvegicus [4], 361 nmol/g; with Rattus norvegicus [9], 124 nmol/g.

A word on the logP: it is the decadic logarithm of the partition coefficient of the neutral form, usually between octanol and water.
